Measured values of several laboratories.

SMILES	target or system	test	test system	conditions	quantity	value
Cc1cc(S(=O)(=O)NC2CC(N3CCN(CC4CCN(c5ccc6c(c5F)n(C)c(=O)n6C5CCC(=O)NC5=O)CC4)CC3)C2)ccc1Nc1ncc(C(F)(F)F)c(N2CCCC(C)(O)C2)n1 (stereo not drawn)	MDCK		Caco-2	1 µM, 2 h, pH 7.4	Papp A→B	1.9 ×10⁻⁶ cm/s
Nc1nc(S)nc(O)c1N=Cc1cn(-c2ccccc2)nc1-c1ccc(Cl)cc1	MCF-10A	cell growth or viability		48 h	CC50	> 40 µM
CC(=O)N1N=C(c2ccc(NC(=O)CN3CCN(c4ccc(Cl)cc4)CC3)cc2)CC1c1ccc(C)cc1 (stereo not drawn)	MCF-10A	cell growth or viability, MTT		50 µM, 96 h	viability	89%
O=c1c2ccccc2[nH]c2cc(Oc3ccc(OC(F)(F)F)cc3)ccc12		metabolic stability	mouse, liver microsomes	1 µM, pH 7.4	half-life	26.9 min
O=C(CN1CCN(c2ccc(Cl)cc2)CC1)Nc1ccc(C(=O)C=Cc2ccco2)cc1	MCF-10A	cell growth or viability, MTT		50 µM, 96 h	viability	90%
C[C@H]1Oc2cc(cnc2N)-c2c(nn(C)c2C#N)CN(C)C(=O)c2ccc(F)cc21			male Sprague-Dawley rat, brain	oral, 10 mg/kg, 24 h, single dose	concentration	16.4 ng/g
COc1ccc(N2CCN(CC(=O)Nc3ccc(C(=O)C=Cc4ccc(C)cc4)cc3)CC2)cc1	MCF-10A	cell growth or viability, MTT		50 µM, 96 h	viability	90%
Cc1cc(S(=O)(=O)N[C@]2(C)C[C@@H](N3CCN(CC4CCN(c5ccc6c(c5F)n(C)c(=O)n6C5CCC(=O)NC5=O)CC4)CC3)C2)ccc1Nc1ncc(C(F)(F)F)c(N2CCC[C@](C)(O)C2)n1 (stereo partly drawn)	MDCK		Caco-2	1 µM, 2 h, pH 7.4	Papp A→B	1.5 ×10⁻⁶ cm/s
O=c1c2ccc(OCc3cccc(OC(F)(F)F)c3)cc2[nH]c2ccc(Cl)c(F)c12		metabolic stability	mouse, liver microsomes	1 µM, pH 7.4	half-life	> 60 min
CNS(=O)(=O)c1ccc(Nc2ncc(C(F)(F)F)c(N3CCC(C)(O)CC3)n2)c(C)c1	MDCK		Caco-2	1 µM, 2 h, pH 7.4	Papp A→B	9 ×10⁻⁶ cm/s
O=c1c2c([nH]c3ccc(Oc4ccc(OC(F)(F)F)cc4)cc13)CCCC2		metabolic stability	mouse, liver microsomes	1 µM, pH 7.4	half-life	35.5 min
COc1ccc(N2CCN(CC(=O)Nc3ccc(C(=O)C=Cc4ccc(Br)cc4)cc3)CC2)cc1	MCF-10A	cell growth or viability, MTT		50 µM, 96 h	viability	90%
O=c1c2c([nH]c3cc(Oc4cccc(OC(F)(F)F)c4)ccc13)CCCC2		metabolic stability	mouse, liver microsomes	1 µM, pH 7.4	half-life	> 60 min
Cc1cc(S(=O)(=O)NC2CC(N3CCN(CC4CCN(c5cccc6c5n(C)c(=O)n6C5CCC(=O)NC5=O)CC4)CC3)C2)ccc1Nc1ncc(C(F)(F)F)c(N2CCC[C@](C)(O)C2)n1 (stereo partly drawn)	MDCK		Caco-2	1 µM, 2 h, pH 7.4	Papp A→B	1.2 ×10⁻⁶ cm/s
CCCN(CCC)CCNc1ccc2c(=O)c3c([nH]c2c1)CCCC3		metabolic stability	mouse, liver microsomes	1 µM, pH 7.4	half-life	16.9 min
Cc1cc(S(=O)(=O)N[C@H]2CC[C@H](N3CCN(CC4CCN(c5cccc6c5n(C)c(=O)n6C5CCC(=O)NC5=O)CC4)CC3)CC2)ccc1Nc1ncc(C(F)(F)F)c(N2CCC[C@](C)(O)C2)n1 (stereo partly drawn)	MDCK		Caco-2	1 µM, 2 h, pH 7.4	Papp A→B	0.7 ×10⁻⁶ cm/s
Cc1ccc(-c2nn(-c3ccccc3)cc2C=Nc2c(N)nc(S)nc2O)cc1	MCF-10A	cell growth or viability		48 h	CC50	> 20 µM
O=c1c2ccc(OCc3cccc(C(F)(F)F)c3)cc2[nH]c2ccc(Cl)c(F)c12		metabolic stability	mouse, liver microsomes	1 µM, pH 7.4	half-life	> 60 min
COc1ccc(C2CC(c3ccc(NC(=O)CN4CCN(c5ccc(OC)cc5)CC4)cc3)=NN2C(C)=O)cc1 (stereo not drawn)	MCF-10A	cell growth or viability, MTT		50 µM, 96 h	viability	92%
Cc1cc(S(=O)(=O)NC2CC(N3CCN(CC4CCN(c5cccc6c5n(C)c(=O)n6C5CCC(=O)NC5=O)CC4)C4(CC4)C3)C2)ccc1Nc1ncc(C(F)(F)F)c(N2CCC[C@](C)(O)C2)n1 (stereo partly drawn)	MDCK		Caco-2	1 µM, 2 h, pH 7.4	Papp A→B	0.7 ×10⁻⁶ cm/s
O=c1c2c([nH]c3cccc(Oc4ccc(OC(F)(F)F)cc4)c13)CCCC2		metabolic stability	mouse, liver microsomes	1 µM, pH 7.4	half-life	11.9 min
O=C(CN1CCN(c2ccc(Cl)cc2)CC1)Nc1ccc(C(=O)C=Cc2ccccc2)cc1	MCF-10A	cell growth or viability, MTT		50 µM, 96 h	viability	85%
Cc1cc(S(=O)(=O)NC2CC(N3CC[C@@H](OC4CN(c5cccc6c5n(C)c(=O)n6C5CCC(=O)NC5=O)C4)[C@H](F)C3)C2)ccc1Nc1ncc(C(F)(F)F)c(N2CCC[C@](C)(O)C2)n1 (stereo partly drawn)	MDCK		Caco-2	1 µM, 2 h, pH 7.4	Papp A→B	0.9 ×10⁻⁶ cm/s
CC(=O)N1N=C(c2ccc(NC(=O)CN3CCN(c4ccc(Cl)cc4)CC3)cc2)CC1c1ccc(Cl)cc1Cl (stereo not drawn)	MCF-10A	cell growth or viability, MTT		50 µM, 96 h	viability	91%
CNS(=O)(=O)c1ccc(Nc2ncc(C(F)(F)F)c([C@H]3CC[C@](C)(O)CC3)n2)c(C)c1	MDCK		Caco-2	1 µM, 2 h, pH 7.4	Papp A→B	12.3 ×10⁻⁶ cm/s
COc1ccc(N2CCN(CC(=O)Nc3ccc(C(=O)C=Cc4ccco4)cc3)CC2)cc1	MCF-10A	cell growth or viability, MTT		50 µM, 96 h	viability	82%
CCCCN(CCCC)CCCOc1ccc2c(=O)c3c([nH]c2c1)CCCC3		metabolic stability	mouse, liver microsomes	1 µM, pH 7.4	half-life	38.3 min
